Experimental data: ChEMBL document CHEMBL3872271, “Identification and validation of small molecule modulators of the NusB-NusE interaction” (Bioorg Med Chem Lett, 2017)

Key:
[1] = test system: Bacillus subtilis; test: Inhibition of Bacillus subtilis full length NusB/GST-tagged NusE interaction at 25 uM preincubated with NusE for 15 mins followed by incubation with NusB for 1 hr by ELISA
Summary of the method: (§1)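 Wells coated overnight at 4 °C with purified full-length B. subtilis NusB (250 nM in PBS), then blocked with 1% BSA/PBS for 2 h at RT. Inhibitor preincubated with GST-NusE (200 nM) for 15 min at 37 °C, then added to wells for 1 h at RT. Bound NusE detected with rabbit anti-GST (1:2000), goat anti-rabbit HRP (1:2000) and TMB (6 min, 37 °C), read at OD 600 nm.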

[2] = Inhibition of Bacillus subtilis full length NusB/GST-tagged NusE preincubated with NusE for 15 mins followed by incubation with NusB for 1 hr by ELISA; summary of the method: as §1
[3] = test system: Escherichia coli; test: Growth inhibition of Escherichia coli DH5alpha at 200 uM measured every 10 mins for 16 hrs; assay type: functional; conditions: DH5[alpha], read-out: GI
Summary of the method: (§2)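 Cells grown at 37 °C in LB with shaking to OD 0.6–0.7 AU, then added to LB containing compound (50 mM DMSO stocks, serially diluted to 200 μM). Plates incubated at 37 °C, 200 rpm. OD600 was read every 10 min for 16 h with LB as blank. Triplicates, with growth compared to cells given equal DMSO.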

[4] = test system: Bacillus subtilis; test: Growth inhibition of Bacillus subtilis at 200 uM measured every 10 mins for 16 hrs; assay type: functional; conditions: read-out: GI; summary of the method: as §2

COc1ccc(-c2cc(-c3ccc(OC)c(OC)c3)nc(NS(=O)(=O)c3ccc(NC(C)=O)cc3)n2)c(OC)c1
inhibition [1]: 88% | IC50 [2]: 6.1 µM | inhibition of growth at 200 µM [3]: 21% | inhibition of growth at 200 µM [4]: 9%

COc1ccc(/C=C/C(=O)c2ccc(OC)c(OC)c2)c(OC)c1
inhibition [1]: 48%

COc1cc(/C=N/NC(=O)CCc2ccc(O)cc2)cc(OC)c1OC
inhibition [1]: 5% | inhibition of growth at 200 µM [3]: 10% | inhibition of growth at 200 µM [4]: 44%

COc1ccc(-c2cc(-c3ccc(OC)c(OC)c3)nc(NS(=O)(=O)c3ccc(N)cc3)n2)c(OC)c1
inhibition [1]: 3%

O=[N+]([O-])c1ccc(OCC(O)CNCCNc2nccc(C(F)(F)F)n2)cc1 (racemic)
inhibition of growth at 200 µM [3]: 11% | inhibition of growth at 200 µM [4]: 19%

CCNC(=O)Nc1ccc(OCCCCOc2ccc(NC(=O)NCC)cc2)cc1
inhibition [1]: 52% | IC50 [2]: 19.8 µM | inhibition of growth at 200 µM [3]: 17%

H-YDHRLLDQS-NH2
IC50 [2]: 71 µM

Oc1ccccc1CNc1ccc(OCCCCOc2ccc(NCc3ccccc3O)cc2)cc1
inhibition [1]: 45% | IC50 [2]: 210 µM
